Screening results: PubChem BioAssay, Broad Institute
In the library only some 3.5% were active in any assay of this set; here they are far more common.
FGF22 binding – binders of human FGF22 protein, primary screen, FGF22 synaptogenesis inhibitor project, biophysical, thermal shift, single point. Fibroblast growth factor 22 (Homo sapiens), Q9HCT0. recombinant FGF22 thermal shift, SYPRO orange fluorescence; percent of sucrose octasulfate shift, DMSO zero. activity (Tm shift, normalised), % at 9.99 µM. actives 1.5% (n = 340,000). AID 651658, 2012;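 active = mean Tm shift, scaled 0 neutral to 100 positive control, at about 1.3% or above, every replicate too, limit read from the data; inconclusive = no clear call, values can overlap the other calls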
Target sequence (Q9HCT0 whole entry, looked up): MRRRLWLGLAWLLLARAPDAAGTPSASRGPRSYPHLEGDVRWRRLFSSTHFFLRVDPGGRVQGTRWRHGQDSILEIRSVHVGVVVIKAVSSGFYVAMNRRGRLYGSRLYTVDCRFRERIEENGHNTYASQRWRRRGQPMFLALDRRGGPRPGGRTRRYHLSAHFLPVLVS
rRNA inh HTS – reduced GFP signal of wild-type E. coli, primary screen, bacterial rRNA inhibitor project, GFP/RFP fluorescence, OD600, single point; E. coli WT GFP vs humanized-ribosome RFP mutants, 24 h; active compounds read low; DMSO median 0, no signal -100; GFP signal change (wild-type ribosome), % (no concentration beside the values); actives 1.6% (n = 350,000); AID 720706, 2013;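 active = significant combined selectivity score with lowered wild-type GFP, culture density cut under 30%, mutant RFP and density less affected; inactive = any of these conditions unmet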
Env fusion inh – inhibitors of HIV-1 Env-driven cell-cell fusion, primary screen, HeLa-JRFL effector, CEM21 target cells, luciferase. actives 1.1% (n = 360,000). inhibition, % at 12.3 µM;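 active = mean replicate inhibition score of at least 50 and every replicate individually at or above 50; inconclusive = only one of the two criteria met; inactive = mean below 50 and not all replicates reaching 50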;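 also: 0% = plate neutral controls and 100% = maraviroc near 300 nM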
PGC1a acetyl inh – inhibitors of PGC1a acetylation signal, primary screen, cell-based, U2OS, AlphaScreen, inhibitor mode; AlphaScreen anti-acetyl-lysine; with virally co-expressed GCN5 acetyltransferase; inhibition, % at 15.6 µM; actives 0.17% (n = 350,000);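 active = every replicate shows inhibition of at least 40%; inconclusive = mean inhibition at least 40% but some replicate below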;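 also: 0% = neutral control wells and 100% = positive control wells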
ERAP1 HTS inh – human ERAP1 aminopeptidase inhibitors, primary screen, biochemical, single point, plate reader; Endoplasmic reticulum aminopeptidase 1 (Homo sapiens), Q9NZ08; AID 652197, 2013; recombinant ERAP1, Leu-AMC fluorescence, 60 min; inhibition, % at 10.7 µM; actives 0.15% (n = 340,000);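 active = mean replicate inhibition of at least 30%, or all replicates individually reaching that 30% level; inactive = mean below 30% and not every replicate reaching it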;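 also: 0% = neutral control wells and 100% = L-leucinethiol positive control wells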
Cneo AK release – Cryptococcus neoformans cell lysis inducers, primary screen, AK release luminescence, single concentration; actives 0.2% (n = 360,000); C. neoformans lysis, adenylate kinase release luminescence, 4 h; normalised: neutral wells 0, clomiphene wells 100; lysis activity, % at 15 µM; AID 651654, 2012;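 active = mean lysis activity across replicates of at least 80%, whatever share of replicates individually reach that level; inactive = mean lysis activity below 80%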
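Material – Cryptococcus neoformans yeast cells · Quantity – 5 × 10^6 yeast cells/mL · Buffer or medium – YPD medium · Compound – single dose · Timing – 4 h static compound exposure, 37 °C, read 1 h post-reagent · Signal – adenylate kinase release luminescence · Read-out basis – lysis from increased AK signal · Benchmarks – Clomiphene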
* = called active by the depositor; i = inactive; ? = inconclusive; . = not tested or not shown; [ ] = dose if it differs, or a comment.

SMILES	FGF22 binding	rRNA inh HTS	Env fusion inh	PGC1a acetyl inh	ERAP1 HTS inh	Cneo AK release
CCOC(=O)C1(Cc2cccc(OC)c2)CCN(CCO)CC1	44*	16	5	-5	-2	-2
O=C(CCn1ccc([N+](=O)[O-])n1)NC1CCCCCC1	0	.	-16	.	-3	.
S=C(Nc1ccc(Oc2ccccc2)cc1)N1CCN(c2ccccn2)CC1	43*	-6	21	.	5	.
CO/N=C\CC(=O)Nc1ccc(Cl)cc1Cl	43*	14	-85	.	0	.
CSc1c(-c2ccccn2)c(N)nn1C(=O)C1CC1	0	-24*	0	-3	-5	.
Cc1c(C(=O)N2CCOCC2)sc2ncnc(N3CCc4ccccc4C3)c12	.	.	.	15	.	-2
COc1ccc2[nH]cc(C(=O)NCCc3ccccc3)c(=O)c2c1	0	-21*	-6	.	-2	-1
S=c1[nH]nc(COc2ccccc2)n1/N=C/c1ccncc1	43*	15	11	3	0	-1
Cc1ccc(NC(=S)/N=C(\N)Nc2nc(C)c3cc(C)c(C)cc3n2)cc1C	43*	5	-4	-66	-4	11
O=C(C[C@@H]1CC[C@@H]2[C@H](COC[C@H](O)CN2C(=O)Nc2cccc(Cl)c2)O1)NCC1CCCCC1	-1	-55	.	-5	-1	-6
Cc1cc(C)c(OCCCn2ccnc2)c(C)c1	0	0	-27	-2	-4	5
Oc1c(Cl)cc(CN2CCCCC2)c2cccnc12	.	.	.	2	.	2
CCn1c(=O)c(C(=O)Nc2ccccc2S(N)(=O)=O)c(O)c2ccccc21	.	.	.	7	.	-1
Nc1nnc(SCCCC(=O)c2ccc(F)cc2)s1	0	4	.	.	2	.
c1ccc(-c2csc(-n3cccn3)n2)cc1	43*	10	-10	-5	4	.
COc1ccc(CN(C)C[C@H]2Oc3ccc(NC(=O)C4CCCCC4)cc3CC(=O)N([C@@H](C)CO)C[C@H]2C)cc1	1.7*	-3	-39[16.7 µM]	-3	3	-1
CCN(CC(=O)Nc1cccc(OC)c1)c1ncnc2sc(C)c(C)c12	.	.	58*	19	.	3
O=[N+]([O-])c1ccc2c(c1)C(N1CCOCC1)/C(=C/COc1ccc(Cl)cc1Cl)O2 (stereo not given)	.	.	.	4	.	.
COc1ccccc1Nc1ncnc2c1c(C)c(C)n2CCCN(C)C	0	6	7	.	2	0
O=C1OC(c2ccccc2)c2ccccc21 (stereo not given)	0	1	.	.	-3	.
Nc1ccc(S(=O)(=O)c2ccccc2)nc1	0	3	2	.	-1	6
CCOC(=O)c1cc(C#N)c(SCC(N)=O)[nH]c1=O	0	12	-3	3	.	.
Oc1ccc(N=Cc2ccc(-c3cccs3)s2)cc1	.	.	34	-10	.	0
COc1ccc(C(CC(=O)c2ccc(C)cc2)Sc2ccccc2N)cc1 (stereo not given)	0	1	-66	-4	-5	-6
Cc1cccc(CSCCNC(=O)CCSc2ccccc2)c1	44*	-48	12	.	-2	1
SMILES	FGF22 binding	rRNA inh HTS	Env fusion inh	PGC1a acetyl inh	ERAP1 HTS inh	Cneo AK release
COc1cc(/C=N/NC(=O)c2cccc([N+](=O)[O-])c2)ccc1OCc1ccc(C)cc1	.	.	-70	-7	.	0
COc1cc(/C=C(/C#N)C(=O)NCCCc2ccccc2)ccc1OCC(=O)O	0	2	-20	-10	35*	-1
Cc1ccc(NC(=O)CN2C(=O)NC3(CCCc4ccccc43)C2=O)cc1S(=O)(=O)N1CCOCC1 (stereo not given)	44*	-11	-6	-27	-4	.
CCc1ccccc1NC(=O)CN(C)Cc1c(O)ccc2ccccc12	0	-1	8	.	-2	0
CC(C)Cn1c(SC(C)C(=O)Nc2ccc(N3CCOCC3)cc2)nc2ccccc21 (stereo not given)	.	5	14	.	1	.
N=c1c(C(=O)NCC2CCCO2)cc2c(=O)n3ccccc3nc2n1C1CCCC1 (stereo not given)	0	4	2	1	i	-2
O=[N+]([O-])c1cc(Cl)ccc1N1CCCC1	44*	5	-23	6	-2	0
CCS(=O)(=O)N1CCC(c2nc(-c3ccc(C(F)(F)F)cc3)no2)CC1	.	.	56*	2	.	2
O=S(=O)(c1ccccc1F)N1CCC(Oc2ccc(-n3cnnn3)cc2)CC1	0	-28*	-4	.	1	-1
COc1ccccc1-c1nnc(C2CCN(S(=O)(=O)c3ccccc3[N+](=O)[O-])CC2)o1	0	-18*	32	-4	-3	-2
OCC1C2c3ccccc3C(c3ccccc32)C1CO (stereo not given)	0	9	-13	.	5	.
N#CC(CC(=O)c1ccc(F)cc1)c1ccc2c(c1)OCO2 (stereo not given)	0	6	-1	.	-6	-5
CCCn1c(=O)n(C)c(=O)c2c(SC(C)C(=O)NCC3CCCO3)nc(CC(C)C)nc21 (stereo not given)	0	10	0	.	1	-1
C[C@H]1CN([C@@H](C)CO)C(=O)Cc2cc(NS(=O)(=O)c3ccc(F)cc3)ccc2O[C@@H]1CN(C)S(=O)(=O)c1ccc(F)cc1	0	-1	-5[16.7 µM]	-6	-5	98*
C(=N\Nc1nc2ccccc2s1)/c1ccccn1	0	-30*	-2	.	.	.
CC(C)(C)OC(=O)N1CCOCCOCCNCCOCCOCC1	.	.	.	2	.	.
CC(c1nc2ccccc2c(=O)[nH]1)N(C)CCOc1ccc(Cl)cc1 (stereo not given)	0	-12	97*	-2	-1	3
CCN1/C(=C/C=C/c2oc3ccc(-c4ccccc4)cc3[n+]2CC)Oc2ccc(-c3ccccc3)cc21	0	87	77*	34	-2	-7
O=C(NCc1ccccc1)c1ccc(C(=O)NCc2ccccc2)cc1	0	5	82*	.	-3	.
